Laboratory results taken from ChEMBL document CHEMBL1123764, “Long-acting angiotensin II inhibitors containing hexafluorovaline in position 8” (J Med Chem, 1987).

Experiments:
Rattus norvegicus [1] = species: Rattus norvegicus; experiment: Time course for AII (6 ng) induced pressor response in rats to return to 50% of pretreatment level after a bolus injection of 100 microg; assay type: functional, organism-based
Outline: (§1)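 Female Wistar rats were anesthetized with pentobarbital sodium (30 mg/kg), vagotomized, cannulated in the carotid artery and femoral vein, and given pentolinium tartrate (5 mg/200 g). After a bolus injection of inhibitor, 6 ng AII was injected at 15-min intervals while blood pressure was recorded by transducer. The read-out is the time for the pressor response to recover to 50% of pretreatment.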

Rattus norvegicus [2] = species: Rattus norvegicus; experiment: Time course for AII (6 ng) induced pressor response in rats to return to 50% of pretreatment level after a bolus injection of 10 microg; assay type: functional, organism-based; outline: as §1
Rattus norvegicus [3] = species: Rattus norvegicus; experiment: Time course for AII (6 ng) induced pressor response in rats to return to 50% of pretreatment level after a bolus injection of 30 microg; assay type: functional, organism-based; outline: as §1
Rattus norvegicus [4] = species: Rattus norvegicus; experiment: Antagonism determined in rat stomach against AII; assay type: functional; conditions: read-out: pA2 (converted)
Oryctolagus cuniculus [5] = species: Oryctolagus cuniculus; experiment: Antagonism determined in rabbit aorta against AII; assay type: functional; conditions: read-out: pA2 (converted)
Rattus norvegicus [6] = species: Rattus norvegicus; experiment: In vitro agonistic activity against angiotensin II was determined to produce 25% maximal response in rat stomach at a dose of 50 ng/mL; assay type: functional
Oryctolagus cuniculus [7] = species: Oryctolagus cuniculus; experiment: In vitro antagonistic activity against angiotensin II was determined to produce 25% maximal response in rabbit aorta at a dose of 50 ng/mL
Oryctolagus cuniculus [8] = species: Oryctolagus cuniculus; experiment: Dose required to produce(to produce 25% maximal response) In vitro agonistic activity against angiotensin II in rabbit aorta; assay type: functional
Outline: (§2)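 Isolated rabbit aorta or rat stomach strips were used. Agonist activity (%) is the AII dose producing 25% of maximal response divided by the analogue dose producing the same response. Each value comes from 3 experiments.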

Rattus norvegicus [9] = species: Rattus norvegicus; experiment: In vitro agonistic activity against angiotensin II was determined to produce 25% maximal response in rat stomach at a dose of 10 ng/mL; assay type: functional
Rattus norvegicus [10] = species: Rattus norvegicus; experiment: Dose required to produce(to produce 25% maximal response) In vitro agonistic activity against angiotensin II in rat stomach; assay type: functional; outline: as §2
Oryctolagus cuniculus [11] = species: Oryctolagus cuniculus; experiment: In vitro antagonistic activity against angiotensin II was determined to produce 25% maximal response in rabbit aorta at a dose of 10 ng/mL
Rattus norvegicus [12] = species: Rattus norvegicus; experiment: Time course for AII (6 ng) induced pressor response in rats to return to 50% of pretreatment level after a bolus injection of 3 microg; assay type: functional, organism-based; outline: as §1
Rattus norvegicus [13] = species: Rattus norvegicus; experiment: Time course for AII (6 ng) induced pressor response in rats to return to 50% of pretreatment level after a bolus injection of 1 microg; assay type: functional, organism-based; outline: as §1
Rattus norvegicus [14] = species: Rattus norvegicus; experiment: Time course for AII (6 ng) induced pressor response in rats to return to 50% of pretreatment level after a bolus injection of 50 microg; assay type: functional, organism-based; outline: as §1
Rattus norvegicus [15] = species: Rattus norvegicus; experiment: Antagonistic potency determined in rat stomach at 10 ng/mL expressed as dose ratio of AII to produce 25% of control maximal response; assay type: functional
Oryctolagus cuniculus [16] = species: Oryctolagus cuniculus; experiment: Antagonistic potency determined in rabbit aorta at 10 ng/mL expressed as dose ratio of AII to produce 25% of control maximal response; assay type: functional
Rattus norvegicus [17] = species: Rattus norvegicus; experiment: Dose required to produce( 25% maximal response) In vitro agonistic activity against angiotensin II in rat stomach; assay type: functional; outline: as §2
Oryctolagus cuniculus [18] = species: Oryctolagus cuniculus; experiment: Antagonistic potency determined in rabbit aorta at 1 ng/mL expressed as dose ratio of AII to produce 25% of control maximal response; assay type: functional
Rattus norvegicus [19] = species: Rattus norvegicus; experiment: Antagonistic potency determined in rat stomach at 1 ng/mL expressed as dose ratio of AII to produce 25% of control maximal response; assay type: functional
Oryctolagus cuniculus [20] = species: Oryctolagus cuniculus; experiment: Dose required to produce(25% maximal response) In vitro agonistic activity against angiotensin II in rabbit aorta; assay type: functional; outline: as §2
Rattus norvegicus [21] = species: Rattus norvegicus; experiment: Time course for AII (6 ng) induced pressor response in rats to return to 50% of pretreatment level after a bolus injection of 5 microg; assay type: functional, organism-based; outline: as §1

CNCC(=O)N[C@@H](CCCNC(=N)N)C(=O)N[C@H](C(=O)N[C@@H](Cc1ccc(O)cc1)C(=O)N[C@H](C(=O)N[C@@H](Cc1cnc[nH]1)C(=O)N1CCC[C@H]1C(=O)N[C@@H](C)C(=O)O)C(C)C)C(C)C
Recovery time (Rattus norvegicus [1]): 18 min
Recovery time (Rattus norvegicus [2]): 11 min
Recovery time (Rattus norvegicus [3]): 13.7 min

CNCC(=O)N[C@@H](CCCN=C(N)N)C(=O)N[C@H](C(=O)N[C@@H](Cc1ccc(O)cc1)C(=O)N[C@H](C(=O)N[C@@H](Cc1c[nH]cn1)C(=O)N1CCC[C@H]1C(=O)N[C@H](C(=O)O)C(C(F)(F)F)C(F)(F)F)C(C)C)C(C)C [listing 1 of 3 here]
Kb (Rattus norvegicus [4]): 0.851 nM
Kb (Oryctolagus cuniculus [5]): 0.832 nM

CNCC(=O)N[C@@H](CCCN=C(N)N)C(=O)N[C@H](C(=O)N[C@@H](Cc1ccc(O)cc1)C(=O)N[C@H](C(=O)N[C@@H](Cc1c[nH]cn1)C(=O)N1CCC[C@H]1C(=O)N[C@@H](C(=O)O)C(C(F)(F)F)C(F)(F)F)C(C)C)C(C)C [listing 1 of 3 here]
Potency (Rattus norvegicus [6]): 4.1
Dose ratio (Oryctolagus cuniculus [7]): 42
Activity (Oryctolagus cuniculus [8]): 0%
Potency (Rattus norvegicus [9]): 2
Activity (Rattus norvegicus [10]): 0.03%
Dose ratio (Oryctolagus cuniculus [11]): 2.1

CNCC(=O)N[C@@H](CCCN=C(N)N)C(=O)N[C@H](C(=O)N[C@@H](Cc1ccc(O)cc1)C(=O)N[C@H](C(=O)N[C@@H](Cc1c[nH]cn1)C(=O)N1CCC[C@H]1C(=O)N[C@@H](C(=O)O)C(C(F)(F)F)C(F)(F)F)C(C)C)C(C)C [listing 2 of 3 here]
Kb (Rattus norvegicus [4]): 7.94 nM
Kb (Oryctolagus cuniculus [5]): 7.94 nM

CNCC(=O)N[C@@H](CCCN=C(N)N)C(=O)N[C@H](C(=O)N[C@@H](Cc1ccc(O)cc1)C(=O)N[C@H](C(=O)N[C@@H](Cc1c[nH]cn1)C(=O)N1CCC[C@H]1C(=O)N[C@@H](C(=O)O)C(C(F)(F)F)C(F)(F)F)C(C)C)C(C)C [listing 3 of 3 here]
Recovery time (Rattus norvegicus [12]): 32.3 min
Recovery time (Rattus norvegicus [2]): 60.1 min
Recovery time (Rattus norvegicus [13]): 12.5 min

H-DRVYVHPF-OH [[Val5] - ANGIOTENSIN II]
Activity (Oryctolagus cuniculus [8]): 100%
Activity (Rattus norvegicus [10]): 100%

CNCC(=O)N[C@@H](CCCN=C(N)N)C(=O)N[C@H](C(=O)N[C@@H](Cc1ccc(O)cc1)C(=O)N[C@H](C(=O)N[C@@H](Cc1c[nH]cn1)C(=O)N1CCC[C@H]1C(=O)N[C@H](CC(C)C)C(=O)O)C(C)C)C(C)C
Recovery time (Rattus norvegicus [14]): 37.6 min
Recovery time (Rattus norvegicus [12]): 13.5 min
Recovery time (Rattus norvegicus [2]): 23.6 min
Recovery time (Rattus norvegicus [3]): 34.5 min

CNCC(=O)N[C@@H](CCCN=C(N)N)C(=O)N[C@H](C(=O)N[C@@H](Cc1ccc(O)cc1)C(=O)N[C@H](C(=O)N[C@@H](Cc1c[nH]cn1)C(=O)N1CCC[C@H]1C(=O)N[C@H](C(=O)O)C(C(F)(F)F)C(F)(F)F)C(C)C)C(C)C [listing 2 of 3 here]
Potency (Rattus norvegicus [15]): 51.7
Potency (Oryctolagus cuniculus [16]): 294
Activity (Rattus norvegicus [17]): 0.8%
Potency (Oryctolagus cuniculus [18]): 6.1
Potency (Rattus norvegicus [19]): 2.2
Activity (Oryctolagus cuniculus [20]): 1.1%

CNCC(=O)N[C@@H](CCCN=C(N)N)C(=O)N[C@H](C(=O)N[C@@H](Cc1ccc(O)cc1)C(=O)N[C@H](C(=O)N[C@@H](Cc1c[nH]cn1)C(=O)N1CCC[C@H]1C(=O)N[C@@H](CC(C)C)C(=O)O)C(C)C)C(C)C
Kb (Rattus norvegicus [4]): 2.51 nM
Kb (Oryctolagus cuniculus [5]): 1.95 nM

CNCC(=O)N[C@@H](CCCN=C(N)N)C(=O)N[C@H](C(=O)N[C@@H](Cc1ccc(O)cc1)C(=O)N[C@H](C(=O)N[C@@H](Cc1c[nH]cn1)C(=O)N1CCC[C@H]1C(=O)N[C@H](C(=O)O)C(C(F)(F)F)C(F)(F)F)C(C)C)C(C)C [listing 3 of 3 here]
Recovery time (Rattus norvegicus [12]): 19 min
Recovery time (Rattus norvegicus [2]): 73.6 min
Recovery time (Rattus norvegicus [21]): 40.6 min
Recovery time (Rattus norvegicus [13]): 5.8 min
